In PMC5063151 (Chemmedchem, 2015):
Values belong to the molecule of their own block, whether it stands above or below them.

Assays:
VEGF11−109 (VEGF) = experiment: STD and WaterLOGSY ligand-observed NMR binding experiments; conditions: STD, 1 mM baicalin, 10 μM VEGF, 298 K
Summary of the method: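 Ligand‑observed STD and WaterLOGSY were run with 10 μM VEGF and 0.5 or 1 mM test compound in 25 mM sodium phosphate pH 7.0, 50 mM NaCl, […], at 37, 25 or 5 °C on 600/500 MHz spectrometers. On‑resonance saturation targeted the aliphatic protein region (STD) or the water signal (WaterLOGSY). Binding was judged from ligand STD/WaterLOGSY signals.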

[1] = tested on: VEGF (v107 / receptor binding site); experiment: STD competition assay with peptide v107; conditions: 1 mM baicalin, 10 μM VEGF, 298 K, 50 and 100 μM v107
[2] = molecular target: T1, methyl‐13C‐Met‐labeled VEGF (Homo sapiens, UniProt P15692); experiment: Protein-observed CSP with methyl‐13C‐Met‐labeled VEGF; type: binding
T1 sequence (P15692 217-315): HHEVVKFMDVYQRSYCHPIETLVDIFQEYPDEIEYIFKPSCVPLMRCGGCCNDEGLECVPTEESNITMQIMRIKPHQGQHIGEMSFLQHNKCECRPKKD
Summary of the method: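 Methyl‑13C‑Met‑labeled VEGF at 30 μM in 25 mM sodium phosphate pH 7.0, 50 mM NaCl, 10% D2O, usually at 45 °C. 1H–13C HSQC used 256×96 points with 8 scans per increment. 13C‑decoupled‑13C‑filtered 1D 1H spectra used 2048 points and 128 scans. KD came from ligand‑titration chemical shift perturbations.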

Binding of isolated compound to VEGF (VEGF11−109 (VEGF)): able to bind VEGF
Molecule: O=C(O)[C@H]1O[C@@H](Oc2cc3oc(-c4ccccc4)cc(=O)c3c(O)c2O)[C@H](O)[C@@H](O)[C@@H]1O [baicalin]
STD competition with v107 (reduction of ligand STD signals) [1]: baicalin and v107 compete for the same binding site

Methionine perturbations on 13C‐filtered‐13C‐decoupled 1H NMR spectra of VEGF ([2]; baicalin‐related flavonoids of Figure 7 a): induced methionine perturbations
Molecule: O=c1c(O[C@@H]2O[C@H](CO)[C@@H](O)[C@H](O)[C@H]2O)c(-c2ccc(O)c(O)c2)oc2cc(O)cc(O)c12 [quercetin‐3‐β‐glucoside]

VEGF binding affinity from titration experiments ([2]; CSP titration, methyl‐13C‐Met‐labeled VEGF): low‐millimolar range
Molecule: &D‐Pro‐Trp‐Glu‐D‐Pro‐Trp‐Glu& (head to tail)
